According to ChEMBL document CHEMBL1152591, “Design, synthesis and structure-activity relationship of 2-(3',4',5'-trimethoxybenzoyl)-benzo[b]furan derivatives as a novel class of inhibitors of tubulin polymerization” (Bioorg Med Chem, 2009):

Key:
L1210 = assay: Cytotoxicity against mouse L1210 cells after 2 days; assay type: functional, cell-based; details: L1210, 48 h
In short: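 Cells were incubated with the compounds at 37 °C for two days, then counted on a Coulter counter. IC50 is the concentration that inhibits cell proliferation by 50%.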

FM3A = assay: Cytotoxicity against mouse FM3A0 cells after 2 days; assay type: functional, cell-based; details: 48 h
[1] = Cytotoxicity against human Molt4/C8 cells after 2 days; details: MOLT-4, 48 h
HeLa = assay: Cytotoxicity against human HeLa cells after 2 days; assay type: functional, cell-based; details: 48 h
[2] = Inhibition of bovine tubulin polymerization; design: species or system Bos taurus
In short: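 Purified bovine brain tubulin (10 μM) in glutamate buffer was preincubated with varying compound concentrations at 30 °C, then cooled to 0 °C. GTP was added and the mixture warmed to 30 °C in a recording spectrophotometer. Assembly was followed by turbidity.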

Bos taurus = species: Bos taurus; assay: Displacement of [3H]colchicine from bovine tubulin at 5 uM
In short: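 Reaction mixtures held 1 μM bovine brain tubulin, 5 μM [3H]colchicine and 5 μM test compound. Inhibition of radiolabelled colchicine binding to tubulin is expressed as percent inhibition.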

K562 [3] = assay: Cell cycle arrest in human K562 cells assessed as accumulation at G1 phase at 26 nM after 24 hrs by flow cytometry; assay type: functional
In short: (§1)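 K562 leukaemia cells were cultured for 24 h with compound at one fixed concentration. DNA content per cell was measured by the standard propidium iodide procedure and flow cytometry. Proportions of cells in the sub-G0–G1 (apoptotic), G0–G1, S and G2–M peaks were compared with an untreated control.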

K562 [4] = assay: Cell cycle arrest in human K562 cells assessed as accumulation at S phase at 26 nM after 24 hrs by flow cytometry; assay type: functional; in short: as §1
K562 [5] = assay: Cell cycle arrest in human K562 cells assessed as accumulation at G2 phase at 26 nM after 24 hrs by flow cytometry; assay type: functional; in short: as §1
K562 [6] = assay: Cell cycle arrest in human K562 cells assessed as accumulation at sub-G0/G1 phase at 26 nM after 24 hrs by flow cytometry; assay type: functional; in short: as §1

IC50 [2]: 550 nM
Activity (Bos taurus): 97%
SMILES: COc1ccc2c(C)c(C(=O)c3cc(OC)c(OC)c(OC)c3)oc2c1
IC50 (L1210): 24 nM
IC50 (FM3A): 27 nM
IC50 [1]: 19 nM
IC50 (HeLa): 3.2 nM
Activity (K562 [3]): 2.19%
Activity (K562 [4]): 16.62%
Activity (K562 [5]): 81.19%
Activity (K562 [6]): 4.9%
